Converted amounts (≈) assume the structure as drawn. The source made the active and inactive calls. No cut-off for these calls is given here.
Experiments:
Hepatitis B virus [1] = experiment: Antiviral activity against HBV infected in human HepAD38 cells assessed as reduction in viral DNA levels incubated for 6 days by PCR analysis; assay type: functional, organism-based; conditions: HePAD38, 144 h
[2] = Cytotoxicity in human HepAD38 cells assessed as induction of cell killing; assay type: cell-based
[3] = Selectivity index, ratio of CC50 for cytotoxicity in human HepAD38 cells assessed as induction of cell killing to EC50 for antiviral activity against HBV infected in human HepAD38 cells assessed as reduction in viral DNA levels incubated for 6 days by PCR analysis; assay type: toxicity, cell-based; conditions: read-out: Ratio CC50/EC50
[4] = Solubility in water at 1 mg at 25 degC by HPLC analysis; assay type: physicochemical
In short: (§1)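 Solubility determined in water or 0.067 M phosphate buffer at pH 5.8, 6.8 and 7.4. Values are reported in mg/mL; ND means below the detection limit.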

[5] = Solubility in pH 5.8 phosphate buffer at 1 mg at 25 degC by HPLC analysis; assay type: physicochemical; in short: as §1
[6] = Solubility in pH 6.8 phosphate buffer at 1 mg at 25 degC by HPLC analysis; assay type: physicochemical; conditions: BLD = below limit of detection; in short: as §1
[7] = Half life in mouse plasma by HPLC analysis; assay type: ADME, cell-free
In short: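 Prodrug incubated in plasma at 37 °C, with percent remaining determined by HPLC to derive half-life.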

[8] = Stability in pH 7.4 buffer assessed as compound remaining level at 37 degC by HPLC analysis; assay type: physicochemical
In short: (§2)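 Prodrug incubated in buffer (0.1 M HCl, pH 5.8, 6.8 or 7.4) at 37 °C; percent of compound remaining determined by HPLC; remaining percentage reported after 3 h, stability meaning no hydrolysis after 2 h.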

[9] = Stability in pH 6.8 buffer assessed as compound remaining level at 37 degC by HPLC analysis; assay type: physicochemical; in short: as §2
[10] = Intrinsic clearance in mouse liver microsomes; assay type: ADME, Microsome; conditions: read-out: CLH
Hepatitis B virus [11] = experiment: Inhibition of HBsAg secretion in HBV infected human HepG2.2.15 cells at 2 uM for 4 days by ELISA; assay type: functional, organism-based; conditions: HepG2 2.2.15
In short: (§3)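 HepAD38 or HepG2.2.15 cells were treated at 2 µM for 4 days, with medium replaced every 2 days. Intracellular and extracellular DNA and RNA were quantified by qPCR or qRT-PCR, and HBeAg and HBsAg by ELISA. Results were compared with DMSO vehicle as mean ± SD, using a two-tailed t-test.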

Hepatitis B virus [12] = experiment: Inhibition of HBsAg secretion in HBV infected human HepAD38 cells at 2 uM for 4 days by ELISA; assay type: functional, organism-based; in short: as §3
Hepatitis B virus [13] = experiment: Antiviral activity against HBV infected in human HepAD38 cells assessed as inhibition of intracellular viral RNA accumulation at 2 uM for 4 days by qPCR or qRT-PCR relative to control; assay type: functional, organism-based; in short: as §3
Hepatitis B virus [14] = experiment: Antiviral activity against HBV infected in human HepG2.2.15 cells assessed as inhibition of intracellular viral RNA accumulation at 2 uM for 4 days by qPCR or qRT-PCR relative to control; assay type: functional, organism-based; conditions: HepG2 2.2.15; in short: as §3
Hepatitis B virus [15] = experiment: Antiviral activity against HBV infected in human HepAD38 cells assessed as inhibition of intracellular viral DNA accumulation at 2 uM for 4 days by qPCR or qRT-PCR relative to control; assay type: functional, organism-based; in short: as §3
Hepatitis B virus [16] = experiment: Antiviral activity against HBV infected in human HepG2.2.15 cells assessed as inhibition of intracellular viral DNA accumulation at 2 uM for 4 days by qPCR or qRT-PCR relative to control; assay type: functional, organism-based; conditions: HepG2 2.2.15; in short: as §3
Hepatitis B virus [17] = experiment: Antiviral activity against HBV infected in human HepG2.A64 cells containing reverse transcriptase L180M/T184L/M204V mutant assessed as reduction in viral replication incubated for 6 days by PCR analysis; assay type: functional, organism-based; conditions: HepG2.A64, 144 h
In short: (§4)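 Wild-type HBV replication measured in HepAD38 and HepG2.2.15 cells, lamivudine/entecavir-resistant HBV in HepG2.A64 cells (rtL180M+rtT184L+rtM204V) and multidrug-resistant HBV in HepG2.1403F cells (rtL180M+rtM204V+rtS202G+rtN236T). Read-out is reduction of HBV DNA. EC50 is reported as mean ± SD.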

Hepatitis B virus [18] = experiment: Antiviral activity against multidrug-resistant HBV infected in human HepG2.1403F cells assessed as reduction in viral replication incubated for 6 days by PCR analysis; assay type: functional, organism-based; conditions: 144 h; in short: as §4
Hepatitis B virus [19] = experiment: Antiviral activity against HBV infected in human HepG2.2.15 cells assessed as reduction in viral DNA levels incubated for 6 days by PCR analysis; assay type: functional, organism-based; conditions: HepG2 2.2.15, 144 h
[20] = Cytotoxicity in human HepG2 cells assessed as induction of cell killing; assay type: cell-based
[21] = Intrinsic clearance in human liver microsomes; assay type: ADME, Microsome; conditions: read-out: CLH

| EC50 (Hepatitis B virus [1]) | SMILES | CC50 [2] | selectivity ratio at 144 h [3] | further results |
| --- | --- | --- | --- | --- |
| 3140 nM | O=S(=O)(c1ccc2c(c1)c(Nc1ccc(Cl)cc1)nn2C1CC1)N1CCC(O)CC1 | 6.9 µM | 2.2 |  |
| 290 nM | Cc1cc(Nc2n[nH]c3ccc(S(=O)(=O)N4CCOCC4)cc23)ccc1F | 50 µM | 172 |  |
|  | Cc1cc(Nc2nn(C3CC3)c3cnc(S(=O)(=O)N4CCC(OC(=O)CN(C)C)CC4)cc23)ccc1F.O=C(O)/C=C\C(=O)O |  |  | solubility [4]: 4200 µg/mL; solubility [5]: 7930 µg/mL; solubility [6]: Bld |
| 2000 nM | O=S(=O)(c1cc(F)c2c(c1)c(Nc1cc(F)c(F)c(F)c1)nn2C1CC1)N1CCC(O)CC1 | > 100 µM | > 50 |  |
|  | Cc1cc(Nc2nn(C3CC3)c3cnc(S(=O)(=O)N4CCC(OC(=O)[C@@H](N)C(C)C)CC4)cc23)ccc1F.O=C(O)C(F)(F)F |  |  | half-life [7]: 1080 min; Stability [8]: Stable; Stability [9]: Unstable |
| 190 nM | O=S(=O)(c1ccc2c(c1)c(Nc1ccc(F)c(Cl)c1)nn2C1CC1)N1CCC(O)CC1 | 18.3 µM | 96 |  |
| 120 nM | O=S(=O)(c1ccc2c(c1)c(Nc1ccc(F)c(F)c1)nn2C1CC1)N1CCC(O)CC1 | 75 µM | 625 |  |
| 230 nM | O=S(=O)(c1cc2c(Nc3ccc(F)c(C(F)F)c3)nn(C3CC3)c2cn1)N1CCOCC1 | > 100 µM | > 435 |  |
| 220 nM | O=S(=O)(c1ccc2c(c1)c(Nc1ccc(F)cc1)nn2C1CC1)N1CCC(O)CC1 | > 100 µM | > 455 |  |
| 410 nM | Cc1cc(Nc2nn(CCF)c3ccc(S(=O)(=O)N4CCOCC4)cc23)ccc1F | > 100 µM | > 244 |  |
| 430 nM | O=S(=O)(c1ccc2c(c1)c(Nc1ccc(F)cc1)nn2C1CC1)N1CCOCC1 | > 100 µM | > 232 |  |
| 230 nM | Cc1cc(Nc2nn(CC(F)F)c3ccc(S(=O)(=O)N4CCOCC4)cc23)ccc1F | > 100 µM | > 435 |  |
|  | Cc1cc(Nc2nn(C3CC3)c3cnc(S(=O)(=O)N4CCC(OC(=O)CN(C)C)CC4)cc23)ccc1F |  |  | solubility [4]: 710 µg/mL (≈ 1340 µM) |
| 57 nM | Cc1cc(Nc2nn(C3CC3)c3ccc(S(=O)(=O)N4CCOCC4)cc23)ccc1F | > 100 µM |  | microsomal CLint [21]: 41 µL/min/mg; microsomal CLint [10]: 26.9 µL/min/mg |
| 2100 nM | O=S(=O)(c1ccc2c(c1)c(Nc1ccc(F)cc1)nn2C1CC1)N1CCC(O)C1 (stereo not drawn) | 60 µM | 28 |  |
| 1150 nM | Cc1cc(F)ccc1Nc1nn(C2CC2)c2ccc(S(=O)(=O)N3CCC(O)CC3)cc12 | > 100 µM | > 87 |  |
| 220 nM | O=S(=O)(c1ccc2c(c1)c(Nc1ccc(F)c(F)c1)nn2C1CC1)N1CCOCC1 | > 100 µM | > 454 |  |

| SMILES | EC50 (Hepatitis B virus [1]) | CC50 [2] | selectivity ratio at 144 h [3] | further results |
| --- | --- | --- | --- | --- |
| O=S(=O)(c1cc2c(Nc3ccc(F)c(C(F)F)c3)nn(C3CC3)c2cn1)N1CCC(O)CC1 | 71 nM | > 100 µM | > 1410 | microsomal CLint [10]: 6.9 µL/min/mg; inhibition (Hepatitis B virus [11]): inactive; inhibition (Hepatitis B virus [12]): inactive; inhibition (Hepatitis B virus [13]): Active; inhibition (Hepatitis B virus [14]): Active; inhibition (Hepatitis B virus [15]): Active; inhibition (Hepatitis B virus [16]): Active; EC50 (Hepatitis B virus [17]): 2.2 nM; EC50 (Hepatitis B virus [18]): 13 nM; EC50 (Hepatitis B virus [19]): 42 nM; CC50 [20]: > 100 µM |
| C[C@H](Cn1cnc2c(N)ncnc21)OCP(=O)(O)O [TENOFOVIR ANHYDROUS] | 10 nM |  |  | EC50 (Hepatitis B virus [17]): 840 nM; EC50 (Hepatitis B virus [18]): 2520 nM; CC50 [20]: 15 µM |
